# Test results from ChEMBL document CHEMBL4610036, “Discovery of small molecule antagonists of chemokine receptor CXCR6 that arrest tumor growth in SK-HEP-1 mouse xenografts as a model of hepatocellular carcinoma” (Bioorg Med Chem Lett, 2020).
# Active and inactive are the calls of the source. The calls are words filed in the database; no cut-off is given here.
# Tests used:
# [1] = biological target: T1, C-X-C chemokine receptor type 6 (Homo sapiens, UniProt O00574); assay: Antagonist activity at Prolink-tagged human CXCR6 receptor assessed as inhibition of CXCL16-induced beta-arrestin recruitment by DiscoveRx cell based assay relative to control; set-up: concentration or dose not given beside the values
# How it was run: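 CXCR6 β-arrestin cells in assay media without G418/hygromycin, 800 cells/well, grown overnight at 37 °C; compounds added acoustically (DMSO ≤0.3%), then 20 nM CXCL16 (final) for 90 min at 37 °C. PathHunter luminescence read. Normalized between CXCL16-alone and no-ligand wells; four-parameter fit with Hill slope fixed at 1; at least two runs on different days, averaged pIC50 ± SD.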
# Target sequence in this assay (O00574 whole entry, looked up): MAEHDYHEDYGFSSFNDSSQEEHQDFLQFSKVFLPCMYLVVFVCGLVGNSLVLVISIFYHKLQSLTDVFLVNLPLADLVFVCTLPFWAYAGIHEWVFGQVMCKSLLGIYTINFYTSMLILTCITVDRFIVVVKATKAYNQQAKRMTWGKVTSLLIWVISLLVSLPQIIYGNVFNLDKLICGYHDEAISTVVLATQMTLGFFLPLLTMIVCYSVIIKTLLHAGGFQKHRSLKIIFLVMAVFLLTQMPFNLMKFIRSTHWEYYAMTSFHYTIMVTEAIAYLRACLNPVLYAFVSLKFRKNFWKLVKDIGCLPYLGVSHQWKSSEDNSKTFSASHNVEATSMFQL
# [2] = biological target: T1, C-X-C chemokine receptor type 6; assay: Antagonist activity at Prolink-tagged human CXCR6 receptor assessed as inhibition of forskolin-induced cAMP accumulation by DiscoveRx cell based assay; assay type: functional
# How it was run: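 Lance Ultra TR-FRET cAMP assay in CXCR6 β-arrestin cells, 500 cells/well in OptiMEM/2% FBS, grown overnight. Compound added, then forskolin (2.5 mM stock) in HBSS/HEPES/BSA/RO-20-1724 with or without 20 nM CXCL16, 30 min at room temperature. Eu-cAMP tracer and ULight anti-cAMP antibody added, read after 30 min. Curve fit with Hill slope 1; ≥2 independent runs.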
# Target sequence in this assay (O00574 whole entry): as the sequence (O00574 whole entry, looked up) above
# [3] = biological target: T1, C-X-C chemokine receptor type 6; assay: Antagonist activity at Prolink-tagged human CXCR6 receptor assessed as inhibition of forskolin-induced cAMP accumulation by DiscoveRx cell based assay relative to control; assay type: functional; set-up: concentration or dose not given beside the values
# How it was run: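 CXCR6 β-arrestin cells in OptiMEM with 2% FBS, 500 cells/well, grown overnight; compounds added, then forskolin with 20 nM CXCL16 (stock concentrations) in HBSS/HEPES/BSA with RO-20-1724, 30 min at room temperature. cAMP read by LANCE Ultra TR-FRET after a further 30 min. Hill slope fixed at 1; at least two runs on different days, averaged pIC50 ± SD.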
# Target sequence in this assay (O00574 whole entry, looked up): as above
# [4] = biological target: T1, C-X-C chemokine receptor type 6; assay: Antagonist activity at Prolink-tagged human CXCR6 receptor assessed as inhibition of CXCL16-induced beta-arrestin recruitment by DiscoveRx cell based assay
# Target sequence in this assay (O00574 whole entry): as the sequence (O00574 whole entry, looked up) above
# [5] = biological target: T1, C-X-C chemokine receptor type 6; assay: Inhibition of CXCR6-mediated cell invasion in human SKHEP1 cells after 72 hrs by transwell assay; assay type: cell-based; settings: SK-HEP1
# How it was run: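 SK-HEP-1 cells, 100k/well in 0.2% FBS, seeded in upper chamber of a chemotaxis plate coated with matrigel (250 μg/ml). CXCL16 (0.6 μg/ml) in lower chamber; compound in both chambers. Kept at 37 °C, 5% CO2 and imaged hourly in IncuCyte. Migration quantified as confluence from phase-contrast images.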
# Target sequence in this assay (O00574 whole entry, looked up): as above
# SK-HEP1 [6] = assay: Antitumor activity against human SKHEP1 cells xenografted in NOD/SCID mouse assessed as inhibition of tumor growth at 30 to 60 mg/kg, po administered on day 4 to day 30 post-tumor cell inoculation; assay type: functional, organism-based
# [7] = Volume of distribution at steady state in mouse at 5 mg/kg, iv; assay type: ADME, organism-based; settings: in vivo, read-out: Vdss
# [8] = Toxicity in NOD/SCID mouse xenografted with human SKHEP1 cells assessed as animal weight at 30 to 60 mg/kg, po administered on day 4 to day 30 post-tumor cell inoculation; assay type: organism-based, SK-HEP1; settings: in vivo
# [9] = biological target: T2, C-X-C chemokine receptor type 6 (Mus musculus, UniProt Q9EQ16); assay: Antagonist activity at mouse CXCR6 by DiscoveRx cell based beta-arrestin assay
# T2 sequence (Q9EQ16 whole entry): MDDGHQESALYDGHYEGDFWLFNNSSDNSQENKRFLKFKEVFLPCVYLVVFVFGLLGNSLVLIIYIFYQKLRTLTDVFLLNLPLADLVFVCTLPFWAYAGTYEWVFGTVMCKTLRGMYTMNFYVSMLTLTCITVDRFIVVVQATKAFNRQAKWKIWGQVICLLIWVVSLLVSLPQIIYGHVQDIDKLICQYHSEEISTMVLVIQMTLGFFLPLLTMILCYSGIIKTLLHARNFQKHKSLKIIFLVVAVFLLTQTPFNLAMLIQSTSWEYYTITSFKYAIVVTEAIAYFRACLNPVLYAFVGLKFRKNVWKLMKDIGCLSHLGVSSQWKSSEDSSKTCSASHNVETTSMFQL
# [10] = Cmax in mouse at 10 mg/kg, po; assay type: ADME, organism-based; set-up: dose 10 mg/kg, route oral; settings: in vivo
# How it was run: (§1)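 Mice dosed orally by gavage, dose volume set by morning body weight. Serial blood samples (~30 μl) from submandibular or saphenous vein into K2EDTA. Plasma separated by centrifugation at 3000 g, stored at −70 °C, analysed by LC/MS/MS.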
# [11] = Stability in mouse plasma; assay type: ADME, cell-free
# [12] = Clearance in mouse at 5 mg/kg, iv; assay type: ADME, organism-based; settings: in vivo
# [13] = Toxicity in NOD/SCID mouse xenografted with human SKHEP1 cells assessed as effect on behavior phenotypes at 30 to 60 mg/kg, po administered on day 4 to day 30 post-tumor cell inoculation; assay type: organism-based, SK-HEP1; settings: in vivo
# SK-HEP1 [14] = assay: Antitumor activity against human SKHEP1 cells xenografted in NOD/SCID mouse assessed as tumor weight at 30 mg/kg, po administered on day 4 to day 30 post-tumor cell inoculation (reference value: 151 +/- 66 mg); assay type: functional
# [15] = Toxicity in NOD/SCID mouse xenografted with human SKHEP1 cells assessed as animal death at 30 to 60 mg/kg, po administered on day 4 to day 30 post-tumor cell inoculation; assay type: organism-based, SK-HEP1; settings: in vivo
# SK-HEP1 [16] = assay: Toxicity in human SKHEP1 cells assessed as effect on cell viability after 72 hrs; assay type: cell-based; settings: sk-hep1, 72 h
# [17] = Half life in mouse at 10 mg/kg, po; assay type: ADME, organism-based; settings: in vivo; how it was run: as §1
# [18] = Half life in mouse at 5 mg/kg, iv; assay type: ADME, organism-based; settings: in vivo
# [19] = Ratio of solubility of compound in aqueous buffer at pH 5 to 7.4 to IC50 for Prolink-tagged human CXCR6 receptor by DiscoveRx cell based assay; assay type: physicochemical
# [20] = test system: CXCR6 receptor (Prolink-tagged, human); assay: Safety index, ratio of LC50 for toxicity in human liver microsomes to IC50 for Prolink-tagged human CXCR6 receptor; settings: read-out: Ratio LC50/IC50
# [21] = Toxicity in human liver microsomes; set-up: species or system Microsome
# SK-HEP1 [22] = assay: Antitumor activity against human SKHEP1 cells xenografted in NOD/SCID mouse assessed as tumor weight at 60 mg/kg, po administered on day 4 to day 30 post-tumor cell inoculation (reference value: 151 +/- 66 mg); assay type: functional
# [23] = Drug metabolism in human liver microsomes incubated up to 1 hr; assay type: ADME, Microsome; settings: read-out: Drug metabolism
# How it was run: (§2)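 Liver microsomes (1.0 mg/mL) preincubated with compound (1 μM final) for 10 min at 37 °C. Reaction started with NADPH-generating system (NADP+, glucose-6-phosphate, G6PDH, MgCl2) in 100 mM potassium phosphate, pH 7.4. Sampled at 0, 5, 15, 30 and 60 min; percent remaining at 1 hr reported.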
# [24] = Drug metabolism in mouse liver microsomes incubated up to 1 hr; assay type: ADME, Microsome; settings: read-out: Drug metabolism; how it was run: as §2
# [25] = AUC in mouse at 10 mg/kg, po; assay type: ADME, organism-based; settings: in vivo; how it was run: as §1
# [26] = Stability in human plasma; assay type: ADME, cell-free
# [27] = biological target: C-X-C chemokine receptor type 4 (Homo sapiens, UniProt P61073); assay: Antagonist activity at human CXCR4
# [28] = biological target: T3, C-C chemokine receptor type 6 (Homo sapiens, UniProt P51684); assay: Antagonist activity at human CCR6
# T3 sequence (P51684 whole entry): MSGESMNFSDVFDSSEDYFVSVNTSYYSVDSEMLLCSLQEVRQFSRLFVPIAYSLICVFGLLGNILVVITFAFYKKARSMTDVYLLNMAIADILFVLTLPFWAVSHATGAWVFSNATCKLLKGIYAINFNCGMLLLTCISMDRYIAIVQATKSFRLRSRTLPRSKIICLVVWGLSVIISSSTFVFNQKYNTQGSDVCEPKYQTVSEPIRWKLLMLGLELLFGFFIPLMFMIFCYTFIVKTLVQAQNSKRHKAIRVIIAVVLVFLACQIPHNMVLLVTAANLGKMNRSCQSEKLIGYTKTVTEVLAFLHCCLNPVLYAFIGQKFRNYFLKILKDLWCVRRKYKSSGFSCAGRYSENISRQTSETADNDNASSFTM
# [29] = biological target: T4, C-X-C chemokine receptor type 5 (Homo sapiens, UniProt P32302); assay: Antagonist activity at human CXCR5
# T4 sequence (P32302 whole entry): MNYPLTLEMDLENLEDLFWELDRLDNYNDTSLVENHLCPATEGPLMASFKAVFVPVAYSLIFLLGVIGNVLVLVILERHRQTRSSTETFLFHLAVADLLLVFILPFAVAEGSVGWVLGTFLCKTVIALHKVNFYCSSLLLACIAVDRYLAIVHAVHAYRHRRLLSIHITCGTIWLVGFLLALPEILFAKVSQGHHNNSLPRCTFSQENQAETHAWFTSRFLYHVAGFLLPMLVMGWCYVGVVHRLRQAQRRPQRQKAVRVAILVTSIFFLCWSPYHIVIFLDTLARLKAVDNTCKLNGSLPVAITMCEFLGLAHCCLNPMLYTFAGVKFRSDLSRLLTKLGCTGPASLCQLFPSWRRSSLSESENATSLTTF
# Sequence of C-X-C chemokine receptor type 4 (P61073 whole entry): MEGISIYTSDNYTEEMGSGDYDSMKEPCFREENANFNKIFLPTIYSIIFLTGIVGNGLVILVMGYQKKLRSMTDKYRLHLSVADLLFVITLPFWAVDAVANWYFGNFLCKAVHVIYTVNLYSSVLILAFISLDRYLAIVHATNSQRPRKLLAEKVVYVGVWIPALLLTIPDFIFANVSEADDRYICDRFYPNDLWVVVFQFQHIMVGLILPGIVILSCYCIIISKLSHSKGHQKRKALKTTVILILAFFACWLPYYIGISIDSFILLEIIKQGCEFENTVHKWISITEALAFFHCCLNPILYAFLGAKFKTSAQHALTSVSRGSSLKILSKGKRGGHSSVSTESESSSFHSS
smiles,measurement,setting,value
COc1cc(C(=O)N[C@@H]2C[C@H]3CCC[C@@H](C2)N3Cc2nc3c(Cl)cccc3s2)cc(OC)c1OC,inhibition,[1]; concentration not given here,103%
same,IC50,[2],0.9 µM
same,inhibition,[3]; concentration not given here,95%
same,IC50,[4],0.13 µM
same,inhibition,[5],Active
COc1cc(C(=O)N[C@@H]2C[C@H]3CCC[C@@H](C2)N3Cc2nc3c(C(F)(F)F)cccc3s2)cc(OC)c1OC,Activity,SK-HEP1 [6],Active
same,Vd,[7],3.32 L/kg
same,Activity,[8],Non-Toxic
same,IC50,[9],> 40 µM
same,Cmax,[10],798 ng/mL
same,Stability,[11],Stable
same,inhibition,[1]; concentration not given here,103%
same,clearance,[12],28.4 mL/min/kg
same,Activity,[13],Non-Toxic
same,inhibition,[3]; concentration not given here,98%
same,Activity,SK-HEP1 [14],59 mg
same,Activity,[15],Non-Toxic
same,Activity,SK-HEP1 [16],Non-Toxic
same,half-life,[17],2.82 h
same,IC50,[4],0.04 µM
same,half-life,[18],1.58 h
same,Ratio,[19],>= 10
same,selectivity ratio,[20],> 40
same,LC50,[21],>= 25 uM
same,Activity,SK-HEP1 [22],55 mg
same,metabolised at 1 h,[23],100%
same,inhibition,[5],Dose-dependent effect
same,metabolised at 1 h,[24],100%
same,AUC,[25],2050 ng·h/mL
same,Stability,[26],Stable
O=C(CN1[C@@H]2CCC[C@H]1C[C@H](NC(=O)c1ccccc1)C2)Nc1ccccc1,inhibition,[1],inactive
same,IC50,[2],> 80 µM
same,inhibition,[3],inactive
same,IC50,[4],> 40 µM
same,inhibition,[5],inactive
COc1cc(C(=O)N[C@@H]2C[C@H]3CCC[C@@H](C2)N3CC(=O)Nc2ccccc2Cl)cc(OC)c1OC,IC50,[9],18 µM
same,IC50,[27],> 80 µM
same,IC50,[28],> 80 µM
same,inhibition,[1]; concentration not given here,100%
same,IC50,[2],1.4 µM
same,inhibition,[3]; concentration not given here,102%
same,IC50,[4],0.14 µM
same,IC50,[29],> 80 µM
COc1cc(C(=O)N[C@@H]2C[C@H]3CCC[C@@H](C2)N3Cc2nc3cccc(Cl)c3s2)cc(OC)c1OC,inhibition,[1]; concentration not given here,102%
same,IC50,[2],8.9 µM
same,inhibition,[3]; concentration not given here,93%
same,IC50,[4],0.26 µM
COc1cc(C(=O)N[C@@H]2C[C@H]3CCC[C@@H](C2)N3CC(=O)Nc2ccccc2C#N)cc(OC)c1OC,inhibition,[1]; concentration not given here,91%
same,IC50,[2],7 µM
same,inhibition,[3]; concentration not given here,105%
same,IC50,[4],0.93 µM
COc1cc(C(=O)N[C@@H]2C[C@H]3CCC[C@@H](C2)N3CCc2nc3ccccc3s2)cc(OC)c1OC,inhibition,[1],inactive
same,IC50,[2],> 50 µM
same,inhibition,[3],inactive
same,IC50,[4],> 50 µM
COc1cc(C(=O)N[C@@H]2C[C@H]3CCC[C@@H](C2)N3Cc2nc3c(OC)cccc3s2)cc(OC)c1OC,inhibition,[1]; concentration not given here,86%
same,IC50,[2],> 50 µM
same,inhibition,[3],inactive
same,IC50,[4],3.1 µM
COc1cc(C(=O)N[C@@H]2C[C@H]3CCC[C@@H](C2)N3CC(=O)c2nc3ccccc3s2)cc(OC)c1OC,inhibition,[1]; concentration not given here,75%
same,IC50,[2],> 50 µM
same,inhibition,[3],inactive
same,IC50,[4],12.7 µM
COc1cc(C(=O)N[C@@H]2C[C@H]3CCC[C@@H](C2)N3CC(=O)Nc2c(Cl)cccc2Cl)cc(OC)c1OC,inhibition,[1]; concentration not given here,57%
same,IC50,[2],> 40 µM
same,inhibition,[3],inactive
same,IC50,[4],38.2 µM
